Screens deposited in PubChem by several laboratories.
An excerpt weighted towards active compounds, which were near 1.4% of everything screened.
HCV core dimer: inhibitors of HCV core protein dimerization, primary screen, biochemical, TR-FRET, high-throughput | TR-FRET GST/Flag-core106 dimerization, 1536-well | inhibition, % at 5 µM | 300,000 tested, 0.33% active;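 active = inhibition above the mean of all tested compounds plus 3 SD, set per screening campaign, cut at about 45% in these data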
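System: GST-tagged and Flag-tagged HCV core protein residues 1-106 / Input: core106 proteins, GST 13.5 nM and Flag 17 nM / Buffer or medium: KF-containing HEPES buffer, pH 7.45, DTT, CHAPS, BSA / Probe or stimulus: Eu-anti-GST and XL665-anti-Flag labelled anti-tag antibodies / Schedule: 4 h, 22.5 °C incubation / Technique: TR-FRET 671 and 617 nm emission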
EBNA-1 inh: EBNA-1 DNA-binding inhibitors, primary screen, biochemical, fluorescence polarization; AID 1950, 2009; inhibition, % at 14.8 µM; 300,000 tested, 0.34% active; in the data active = inhibition above about 28%
NS3 helicase inh: inhibitors of HCV NS3 helicase, primary screen, biochemical, Cy5 molecular beacon fluorescence; inhibition, % at 10.9 µM; NS3 helicase DNA unwinding; 290,000 tested, 0.56% active;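 active = inhibition above the mean of all tested compounds plus 3 SD, set per campaign, cut at about 35% in these data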;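 also: 0% = DMSO wells and 100% = thioflavine S control wells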
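test system = hepatitis C virus NS3 helicase domain fragment enzyme | reagent = annealed dual-labelled DNA beacon duplex, ATP-started | times = 1 h at 25 °C | detection = Cy5 fluorescence, 0 and 60 min reads | read-out basis = percent inhibition from t60/t0 fluorescence ratio | control set = DMSO and thioflavine S | replication = one well per compound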
ZTA DNA inh: counter-screen for EBNA-1 inhibitors: inhibitors of Epstein-Barr virus ZTA; AID 2234; inhibition, % at 11 µM; 320,000 tested, 0.15% active; P03206; ZTA-DNA binding, fluorescence polarization; in the data active = inhibition above about 33%
Target sequence (P03206 whole entry, looked up): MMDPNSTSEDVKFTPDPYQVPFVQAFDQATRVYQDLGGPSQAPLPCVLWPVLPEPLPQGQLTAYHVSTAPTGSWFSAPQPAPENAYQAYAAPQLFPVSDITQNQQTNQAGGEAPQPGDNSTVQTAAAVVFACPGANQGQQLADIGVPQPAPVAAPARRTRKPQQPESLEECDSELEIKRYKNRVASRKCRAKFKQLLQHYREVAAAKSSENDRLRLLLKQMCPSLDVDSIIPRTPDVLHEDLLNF
UBC9 SUMO inh: inhibitors of in vitro SUMOylation cascade, primary screen, biochemical, HTRF, uHTS | SUMO-conjugating enzyme UBC9 (Homo sapiens), P63279 | inhibition, % at 35 µM | HTRF SUMOylation assay, SAE1/SAE2 + UBC9 | 290,000 tested, 0.36% active | AID 2006, 2009; in the data active = inhibition above about 50%, passing the limit was not always enough; inconclusive = no clear call, values can overlap the other calls
Target sequence (P63279 whole entry, looked up): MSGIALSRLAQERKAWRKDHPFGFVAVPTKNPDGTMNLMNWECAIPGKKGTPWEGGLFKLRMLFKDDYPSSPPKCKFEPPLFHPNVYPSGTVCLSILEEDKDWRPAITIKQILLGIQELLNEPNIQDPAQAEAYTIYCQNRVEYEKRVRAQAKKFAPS
NS3 helicase cf: HCV NS3 helicase inhibitors, retest, confirmation, biochemical, Cy5 molecular beacon fluorescence, triplicate. inhibition, % at 10.9 µM. 1,600 tested, 31% active. shares compounds with NS3 helicase inh. NS3 helicase DNA unwinding;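 active = inhibition above the mean of all tested compounds plus 3 SD, cutoff set per campaign, cut at about 36% in these data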
DNA FID counter: compounds displacing fluorescent DNA intercalator, artefact control for HCV NS3 helicase inhibitor project, biochemical, FID fluorescence, triplicate. shares compounds with NS3 helicase inh. DNA fluorescent intercalator displacement. inhibition, % at 7.9 µM. 1,600 tested, 4% active; in the data active = inhibition above about 37%;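 also: 0% = vehicle and 100% = reference compound; higher means more displacement of ethidium bromide from the DNA hairpin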
* hit, by the source's call; ? = inconclusive; . = not tested or not shown.

SMILES	HCV core dimer	EBNA-1 inh	NS3 helicase inh	ZTA DNA inh	UBC9 SUMO inh	NS3 helicase cf	DNA FID counter
CCOC(=O)c1cc(C)sc1NC(=O)CN1CCN(C(=O)C2CCCO2)CC1 (stereo not drawn)	8	8	-4	-4	0	.	.
CCOC(=O)C1CCCN(C(=O)c2cc3c(=O)n(C)c4ccccc4c3n2C)C1 (stereo not drawn)	4	9	75*	13	-6	-10	-31
CCOc1ccc(-n2ccc(=O)c(C(=O)Nc3ccc(S(=O)(=O)Nc4nccs4)cc3)n2)cc1	13	1	37*	-6	46	-19	-2
CC(=O)C(C(C)=O)c1c(Cl)c(O)c(O)c2c(C(=O)c3ccccc3)coc12	2	-17	38*	-3	23	-10	3
CCCCSc1nc2c(cc1C#N)CCC2	3	8	5	9	-6	.	.
CCc1ccc(/C=C2\Oc3c(ccc(O)c3CN3CCN(CCO)CC3)C2=O)cc1	-5	-5	51*	-12	29	-13	32
CC1CCC(NS(=O)(=O)c2ccc(Cl)nc2)CC1 (stereo not drawn)	-5	-14	.	-8	.	.	.
O=C(Cc1cccc2ccccc12)N/N=C/c1ccc(F)cc1	-3	0	-12	1	-22	.	.
CCOC(=O)c1c(-c2ccc(C)cc2)csc1NC(=O)C1CC=CCC1C(=O)O (stereo not drawn)	18	-1	43*	10	24	74*	-16
COc1cccc(CNc2cccc3cccnc23)c1O	-7	7	1	-14	63	.	.
COc1ccc(CC(=O)Nc2cccc(-c3nnc(-c4ccccc4)o3)c2)cc1OC	.	.	8	.	1	.	.
CC(=O)N(C1=C(Cl)C(=O)c2ccccc2C1=O)C1CCCCC1	-1	-6	-1	-2	71*	.	.
Cc1cc(NC(=O)NCc2ccccc2)c(=O)n(Cc2ccccc2F)c1	17	2	-1	13	7	.	.
CC1CCCN(C(=O)c2nn(C)c3c2CS(=O)(=O)c2ccccc2-3)C1 (stereo not drawn)	3	3	0	8	4	.	.
Cc1ccc(NC(=O)NCc2ccccn2)c(C)c1	.	.	6	.	-26	.	.
CCCCn1c(N)c(N(CCOC)C(=O)c2ccco2)c(=O)[nH]c1=O	0	9	.	10	.	.	.
C#CCOCCOCCOCCNc1nc(N2CCN(C(=O)CCCCCCCCCCNC(=O)[C@H]([C@@H](C)CC)n3cc(CCCCN=C(N)N)nn3)CC2)nc(N2CCN(C(=O)CCCCCCCCCCNC(=O)[C@H](CO)n3cc(CCCCCN)nn3)CC2)n1	4	5	.	22	.	.	.
COC(=O)c1ccc(NC(=O)CCN2C(=O)C3C4CCC(C4)C3C2=O)cc1 (stereo not drawn)	-6	15	8	10	15	.	.
COc1ccc(CC(=O)Nc2cc(=O)n(C)c(=O)n2C)cc1	2	5	56*	-1	10	0	-2
COC(=O)c1c(NC(=O)CSc2nc3ccccc3c(=O)n2-c2ccccc2)sc(C)c1C	28	4	48*	11	6	10	-20
COc1cccc(NC(=O)Nc2nnc(Cc3ccc(OC)c(OC)c3)s2)c1	-6	8	16	-13	8	.	.
Cc1ccc(S(=O)(=O)Nc2ccc(Br)cc2/C=N/n2cnnc2)cc1	2	-3	36*	16	43	38*	-8
CN(C)c1ccc(N=Nc2ccc(C(=O)O)cc2)cc1	-14	-8	63*	2	-3	-20	-3
Cc1cc(C)n2c(SC/C(O)=C(\C#N)c3nc4ccccc4[nH]3)nnc2n1	75*	14	15	24	37	.	.
Cc1ccc(S(=O)(=O)N2CCN(Cc3cc(=O)n4ccccc4n3)CC2)c(C)c1	.	.	.	7	.	.	.
CC(=O)Oc1cc2c3c(c1)/C(=C1/SC(=S)NC1=O)C(=O)N3C(C)(C)C=C2C	9	7	53*	12	18	80*	28
O=C(O)c1cccc(S(=O)(=O)N2CCCC(c3nc4c(nnn4Cc4ccccc4Cl)c(=O)[nH]3)C2)c1 (stereo not drawn)	4	-14	19	-10	21	.	.
